The results in this text go back to ChEMBL document CHEMBL3784931, “Synthesis and evaluation of novel angiotensin II receptor 1 antagonists as anti-hypertension drugs” (Bioorg Med Chem, 2016).

As usually defined, the IC50 is the concentration needed to halve the response being measured. For orientation: Ki means the dissociation constant of the complex between target and ligand, obtained from inhibition or displacement. Read a high Ki as weaker binding.

SMILES strings stand for the structures. Active and inactive are the calls of the source. The calls are words filed in the database; no cut-off is given here.

Assay [1] has as its system Rattus norvegicus. Nature of the assay: Antihypertensive activity in spontaneous hypertensive rat model assessed as reduction in mean blood pressure at 10 mg/kg, po administered for 2 hrs. In kind it is functional, organism-based. The method, boiled down: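 Male SHRs were randomized, n = 6 per group. Compound was suspended in DMSO/oleic acid (1:4) and given by oral gavage; vehicle controls got the same volume of solvent. SBP and DBP were recorded in conscious animals by noninvasive tail-artery manometry. MBP = (SBP − DBP)/3 + DBP. Data are mean ± SEM, with p < 0.05 taken as significant.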

Assay [2] has as its target T1, Type-1 angiotensin II receptor A (Rattus norvegicus, UniProt P25095).
T1 sequence (P25095 whole entry): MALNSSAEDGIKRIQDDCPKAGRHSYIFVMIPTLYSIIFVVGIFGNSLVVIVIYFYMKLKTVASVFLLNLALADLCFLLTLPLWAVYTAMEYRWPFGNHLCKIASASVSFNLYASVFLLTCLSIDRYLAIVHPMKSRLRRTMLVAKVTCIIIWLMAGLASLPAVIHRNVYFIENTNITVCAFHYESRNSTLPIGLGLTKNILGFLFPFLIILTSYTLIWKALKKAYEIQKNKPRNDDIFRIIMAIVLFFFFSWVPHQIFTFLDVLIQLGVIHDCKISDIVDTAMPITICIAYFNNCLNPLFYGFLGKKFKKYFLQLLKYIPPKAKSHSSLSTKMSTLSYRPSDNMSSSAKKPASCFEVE
The assay is described as follows: Displacement of [125I]-Ang II from Angiotensin 2 type-1A receptor in rat vascular smooth muscle cells after 150 mins by gamma counting method. An outline of the steps:
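Rat vascular smooth muscle cells (passages 3–6) were seeded at 10⁶ cells/well and grown at 37 °C in 5% CO₂. Nonspecific binding was taken with 1 µM Ang II. Cells were washed three times, lysed 10 min in 0.1 M NaOH, and bound radioactivity was gamma counted.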
(In general: Displacement assays read how much labelled ligand stays bound in the presence of the test substance.)

Take `CCCCc1nc(Cl)c(CO)n1Cc1ccc(-c2ccccc2-c2nnn[nH]2)cc1`: in assay [1], the outcome was Active. Take `CCCCc1nc(Cl)c(CO)n1Cc1ccc(-c2ccccc2-c2noc(=O)[nH]2)cc1`: in assay [2], the IC50 amounted to 5.94 nM and the inhibitory constant (Ki) amounted to 4.3 nM.
